Measured values reported in paper PMC10583827 (RSC Medicinal Chemistry, 2023).

Columns and labels:
[1] = Host macrophage cytotoxicity, resazurin assay; type: cell-based; details: human, PMA-differentiated THP-1 cells (macrophages)
Cyclic voltammetry = type: physicochemical; details: acetonitrile; for ipa/ipc, ratio of anodic to cathodic current / ΔEp, wave potential separation (Epa − Epc): scan rate 100 mV s−1; for E1/2, half wave potential (E1/2 = (Epa + Epc)/2) / Epa, anodic wave potential / Epc, cathodic wave potential: scan rate 100 mV s−1, V vs. Ag/AgCl
Summary of the method: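 Test compound at 0.5 mM in anhydrous acetonitrile with 0.1 M […] as background electrolyte. Three-electrode cell: glassy carbon working, Pt wire counter, Ag/AgCl reference. Scanned from −1.7 to +1.0 V at 100 mV s−1 with a 20 mV E step, 6 cycles per compound, at 25 °C. Half-wave potentials were taken from the voltammograms.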

[2] = tested on: L. donovani strain 9515 amastigotes; experiment: Intramacrophage antileishmanial assay; type: cell-based, Leishmania donovani; details: antimonial-resistant L. donovani; activity retained 72 hours post lysis
Vero cells = experiment: General/basal cytotoxicity, resazurin assay

SMILES	ipa/ipc, ratio of anodic to cathodic current (Cyclic voltammetry)	ΔEp, wave potential separation (Epa − Epc) (Cyclic voltammetry)	E1/2, half wave potential (E1/2 = (Epa + Epc)/2) (Cyclic voltammetry)	Epa, anodic wave potential (Cyclic voltammetry)	Epc, cathodic wave potential (Cyclic voltammetry)	IC50 at 72 h [1]	Cidal anti-amastigote activity against L. donovani [2]	Toxicity to mammalian cells, class in words (Vero cells)
O=[N+]([O-])c1ccc(/C=N/N=C/c2ccc(O)cc2)s1 [8b, 4-(E)-(E)-[(5-Nitrothiophen-2-yl)methylene]hydrazonomethylphenol]	1.002	0.24 V	−0.94 V	−0.82 V	−1.06 V	–	cidal	moderate toxicity
NC(=O)N/N=C/c1ccc([N+](=O)[O-])o1 [NFZ, nitrofurazone, reference compound]	–	–	–	–	–	> 100 µM	–	–
O=[N+]([O-])c1ccc(/C=N/N=C/c2ccc(Br)cc2)s1 [4b, (1E,2E)-1-(4-Bromobenzylidene)-2-[(5-nitrothiophen-2-yl)methylene]hydrazine]	0.961	0.24 V	−0.92 V	−0.80 V	−1.04 V	–	–	–
O=Cc1ccc([N+](=O)[O-])o1 [NFA, 5-nitro-2-furaldehyde, reference compound]	0.967	0.28 V	−0.88 V	−0.74 V	−1.02 V	–	–	–
Cc1ccc(/C=N/N=C/c2ccc([N+](=O)[O-])s2)cc1 [5b, (1E,2E)-1-(4-Methylbenzylidene)-2-[(5-nitrothiophen-2-yl)methylene]hydrazine]	1.000	0.24 V	−0.90 V	−0.78 V	−1.02 V	–	–	–
O=[N+]([O-])c1ccc(/C=N/N=C/c2ccc([N+](=O)[O-])s2)cc1 [9b, (1E,2E)-1-(4-Nitrobenzylidene)-2-[(5-nitrothiophen-2-yl)methylene]hydrazine]	0.951	0.24 V	−0.94 V	−0.82 V	−1.06 V	–	–	–
O=C(Cn1ccnc1[N+](=O)[O-])NCc1ccccc1 [Bzn, benznidazole, reference compound]	–	–	–	–	–	> 100 µM	–	–
O=Cc1ccc([N+](=O)[O-])s1 [NTA, 5-nitrothiophene-2-carboxaldehyde, reference compound]	0.755	0.20 V	−0.96 V	−0.86 V	−1.06 V	–	–	–
O=[N+]([O-])c1ccc(/C=N/N=C/c2ccc(OCc3ccccc3)cc2)s1 [7b, (1E,2E)-1-[4-(Benzyloxy)benzylidene]-2-[(5-nitrothiophen-2-yl)methylene]hydrazine]	–	–	–	–	–	> 100 µM	–	low toxicity
COc1ccc(/C=N/N=C/c2ccc([N+](=O)[O-])s2)cc1 [6b, (1E,2E)-1-(4-Methoxybenzylidene)-2-[(5-nitrothiophen-2-yl)methylene]hydrazine]	0.990	0.24 V	−0.92 V	−0.80 V	−1.04 V	–	–	–

Now from value to compound, other results behind:

ipa/ipc, ratio of anodic to cathodic current (Cyclic voltammetry)	ΔEp, wave potential separation (Epa − Epc) (Cyclic voltammetry)	E1/2, half wave potential (E1/2 = (Epa + Epc)/2) (Cyclic voltammetry)	Epa, anodic wave potential (Cyclic voltammetry)	Epc, cathodic wave potential (Cyclic voltammetry)	SMILES	IC50 at 72 h [1]	Cidal anti-amastigote activity against L. donovani [2]	Toxicity to mammalian cells, class in words (Vero cells)
1.016	0.24 V	−0.88 V	−0.76 V	−1.00 V	O=[N+]([O-])c1ccc(/C=N/N=C/c2ccccc2)o1 [1a, (1E,2E)-1-Benzylidene-2-[(5-nitrofuran-2-yl)methylene]hydrazine]	> 100 µM	–	–
1.032	0.22 V	−0.95 V	−0.84 V	−1.06 V	O=[N+]([O-])c1ccc(/C=N/N=C/c2ccccc2)s1 [1b, (1E,2E)-1-Benzylidene-2-[(5-nitrothiophen-2-yl)methylene]hydrazine]	> 100 µM	cidal	moderate toxicity
–	0.26 V	−0.91 V	−0.78 V	−1.04 V	O=[N+]([O-])c1ccc(/C=N/N=C/c2ccc(OCc3ccccc3)cc2)o1 [7a, (1E,2E)-1-[4-(Benzyloxy)benzylidene]-2-[(5-nitrofuran-2-yl)methylene]hydrazine]	> 100 µM	–	low toxicity
1.007	0.24 V	−0.94 V	−0.82 V	−1.06 V	Cc1ccc(/C=N/N=C/c2ccc([N+](=O)[O-])o2)cc1 [5a, (1E,2E)-1-(4-Methylbenzylidene)-2-[(5-nitrofuran-2-yl)methylene]hydrazine]	> 100 µM	–	low toxicity
0.889	0.22 V	−0.85 V	−0.74 V	−0.96 V	O=[N+]([O-])c1ccc(/C=N/N=C/c2ccc(Cl)cc2)s1 [3b, (1E,2E)-1-(4-Chlorobenzylidene)-2-[(5-nitrothiophen-2-yl)methylene]hydrazine]	–	–	–
0.965	0.34 V	−0.85 V	−0.68 V	−1.02 V	COc1ccc(/C=N/N=C/c2ccc([N+](=O)[O-])o2)cc1 [6a, (1E,2E)-1-(4-Methoxybenzylidene)-2-[(5-nitrofuran-2-yl)methylene]hydrazine]	> 100 µM	cidal	–
1.022	0.22 V	−0.89 V	−0.78 V	−1.00 V	O=[N+]([O-])c1ccc(/C=N/N=C/c2ccc(F)cc2)s1 [2b, (1E,2E)-1-(4-Fluorobenzylidene)-2-[(5-nitrothiophen-2-yl)methylene]hydrazine]	> 100 µM	–	low toxicity
0.943	0.26 V	−0.95 V	−0.82 V	−1.08 V	O=[N+]([O-])c1ccc(/C=N/N=C/c2ccc(O)cc2)o1 [8a, 4-{(E)-{(E)-[(5-Nitrofuran-2-yl)methylene]hydrazono}methyl}phenol]	–	–	–
